High-throughput results (PubChem)
GSK3B inh: inhibitors of human GSK3beta kinase; P49841; GST-GSK3beta kinase, ADP-Glo luminescence, 60 min; stronger effect = lower value; 300,000 tested, 0.038% active; activity score (negative = inhibition), % at 10 µM;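 active means more than half of replicate wells score below -50%, meaning over 50% inhibition versus plate controls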;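 further: 0% = median DMSO wells and -100% = median GW8510 positive control wells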
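Test system – GST-tagged human GSK3beta kinase, cell-free · Incubation – 60 min enzyme reaction, room temperature · Signal – ADP-Glo luminescence · Also added – peptide substrate and ATP at 25 µM · Controls – DMSO neutral wells and GW8510 at 20 µM as positive · Buffer or medium – Tris/MgCl2 kinase buffer · Measure – Luminescence-derived activity versus plate DMSO and GW8510 wells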
CDK5 inh: blocks human CDK5/p35 kinase activity | Recombinant CDK5/p35, ADP-Glo luminescence, 60 min | AID 488839 | 330,000 tested, 0.01% active | Q00535+Q15078 | inhibition, % at 10 µM;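 active means highest replicate inhibition of at least 50% and at least 75% of replicates reaching 50%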;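 further: plate controls were DMSO neutral control for no effect and GW8510 at 10 µM for full effect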
Target sequence (Q00535 whole entry, looked up): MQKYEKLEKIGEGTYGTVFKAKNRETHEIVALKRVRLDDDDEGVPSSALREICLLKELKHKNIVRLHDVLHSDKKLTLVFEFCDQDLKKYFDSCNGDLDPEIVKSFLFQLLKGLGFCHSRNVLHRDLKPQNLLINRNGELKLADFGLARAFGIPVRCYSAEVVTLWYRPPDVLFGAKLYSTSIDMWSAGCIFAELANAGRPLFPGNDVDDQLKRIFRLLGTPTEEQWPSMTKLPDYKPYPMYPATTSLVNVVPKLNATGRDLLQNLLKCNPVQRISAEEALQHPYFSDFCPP
Target sequence (Q15078 whole entry, looked up): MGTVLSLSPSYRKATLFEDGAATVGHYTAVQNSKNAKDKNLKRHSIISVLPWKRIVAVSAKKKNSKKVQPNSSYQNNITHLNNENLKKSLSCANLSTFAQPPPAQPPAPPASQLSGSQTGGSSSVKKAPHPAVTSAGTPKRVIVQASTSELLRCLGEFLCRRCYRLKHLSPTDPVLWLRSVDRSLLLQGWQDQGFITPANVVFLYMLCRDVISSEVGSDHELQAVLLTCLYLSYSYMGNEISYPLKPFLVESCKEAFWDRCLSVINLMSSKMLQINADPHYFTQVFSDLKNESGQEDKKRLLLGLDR
STK33 kinase inh: inhibitors of human STK33 kinase; Q9BYT3; purified STK33, MBP phosphorylation, ADP-Glo luminescence; inhibition, % at 10 µM; 320,000 tested, 0.073% active; AID 2661;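 active means inhibition at or above 25%, using the most active replicate where run in duplicate; inactive means inhibition below 25%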
GSK3 alpha inh: blocks human GSK-3 alpha kinase; P49840; inhibition, % at 10 µM; ADP-Glo luminescence, 60 min; AID 2650; 320,000 tested, 0.1% active;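 active means more than half of replicates show inhibition above 20%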;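 further: GST-tagged GSK-3 alpha with peptide substrate and 25 µM ATP; 0% = DMSO neutral wells and 100% = GW8510 positive control wells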
Active calls of the source: *; · = no result given. Compounds with a hit are over-represented: about 0.16% of the library has one in this group of screens.

SMILES	GSK3B inh	CDK5 inh	STK33 kinase inh	GSK3 alpha inh
Cc1nn(-c2ccccn2)c2c1C(=O)C(Br)CC2 (centres undefined)	·	1.4	·	·
Cc1ccc(NC(=S)Nc2ccc3cn[nH]c3c2)cc1C	-3.2	0.7	13.5	15.9
CCN(CC)c1ccc(/C=C2/C(=O)c3ccc(C(=O)O)cc3C2=O)cc1	·	6.2	77.9*	22.5
CC1CCCCN1c1ncnc(N)c1[N+](=O)[O-] (centres undefined)	-68.3*	5.2	0.3	1.0
COC(=O)c1nnn(-c2nonc2N)c1CSCCO	-73.7*	1.4	1.3	67.1*
Cc1oc2ccc(O)c(CN3CCOCC3)c2c1C(=O)c1ccc(Cl)cc1	0.7	1.3	-0.8	8.7
CNC(=O)c1c[nH]c2ccc(S(=O)(=O)Nc3ccccc3F)cc2c1=O	-0.6	0.0	46.5*	-2.4
N#Cc1c(N)n(C2OC(CO)C(O)C2O)c2ncnc(N)c12 (centres undefined)	·	57.1*	·	·
CCN1CCN(c2cc(C)c3cc(NC(=O)CCC(=O)Nc4ccc(OC)cc4OC)ccc3n2)CC1	-0.1	8.0	-1.1	0.5
CCCCC(=O)Nc1ncc(Br)s1	-19.2	1.1	-1.5	25.2
Oc1ccc(/C=N/Nc2ccc(C(F)(F)F)cn2)c(O)c1	-23.2	67.2*	2.4	0.5
CCCCC(=O)Nc1ncc([N+](=O)[O-])s1	-60.9*	6.5	-0.9	81.4*
CCOC(=O)c1nnn(-c2nonc2N)c1-c1cccc2ccccc12	-5.3	2.0	2.3	11.9
O=C(COC(=O)c1ccccc1)Nc1ncc([N+](=O)[O-])s1	·	-0.2	-0.2	28.9
COC(=O)c1ccc(CSc2nnc(-c3ccncc3)o2)o1	-41.5	-0.4	-0.7	66.0*
O=C(CN1CCN(Cc2cccc(F)c2)CC1)NCc1ccccc1	-2.6	-0.4	1.2	-0.8
O=C(CNC(=O)COc1ccccc1)NCCN1CCOCC1	·	0.2	·	·
Nc1ccc(N=Nc2ccccc2O)c(N)c1	1.3	·	33.2*	1.8
COc1ccc(CC(=O)Nc2ncc([N+](=O)[O-])s2)cc1OC	-44.5	9.0	-0.7	75.4*
O=C1NC(=Nc2ccccc2Cl)S/C1=C\c1cc([N+](=O)[O-])ccc1O	-21.1	-4.7	-1.6	71.8*
CC(C)c1ccc(NC(=S)Nc2ccc3cn[nH]c3c2)cc1	-4.7	3.0	20.0	20.7
c1csc(C2=Nn3c(nnc3-c3ccncc3)SC2)c1	-25.7	0.9	4.3	86.8*
O=C(Nc1c(C(=O)O)oc2ccc(Br)cc12)c1ccccc1	0.2	-1.1	-0.2	75.1*
O=[N+]([O-])c1cc(/C=N/O)ccc1N1CCCC1	-52.3*	-3.7	13.5	·
Cc1ccc(OCC(=O)Nc2ccc(S(=O)(=O)N3CCOCC3)cc2)c(Br)c1	2.4	-1.5	4.3	5.1
SMILES	GSK3B inh	CDK5 inh	STK33 kinase inh	GSK3 alpha inh
Cc1ccccc1CSc1nnc(-c2ccncc2)o1	-55.1*	-0.4	-0.9	53.4*
COC(=O)c1nnn(-c2nonc2N)c1CSc1ccc(Cl)cc1	0.5	2.0	-0.1	0.6
CCc1cccc(NC(=O)C2CCCN2C(=O)Nc2ccc(C)cc2)c1 (centres undefined)	0.2	1.6	0.8	-3.5
CC1CCC(NC(=O)CN2C(=O)c3ccccc3S2(=O)=O)CC1 (centres undefined)	·	-0.5	-1.3	-7.4
Cc1cccc(NC(=O)CSc2nc3nc(C)cc(C)n3n2)c1	1.4	1.7	-1.1	2.9
O=c1ccc2cc3c([nH]c4ccc(Br)cc43)oc-2c1O	1.8	12.1	38.9*	11.8
CC1(C)CC(=O)C=C(Nc2cc(-c3ccccc3)[nH]n2)C1	-53.8*	1.8	0.3	49.4
Cc1[nH]cnc1C(=O)N/N=C/c1c(Cl)cccc1Cl	-28.9	25.6	26.6*	33.2
Cc1c(C(=O)NNC(=O)c2ccccc2O)oc2ccc(Br)cc12	-1.0	-2.2	-0.6	-0.4
Oc1ccc(/C=N/Nc2ccc(C(F)(F)F)cn2)cc1	-13.4	29.6	31.1*	6.0
O=c1[nH]cccc1-c1nc2ccccc2[nH]1	-2.2	-2.5	9.9	71.8*
Cc1ccc(Sc2ccc(/C=N/O)cc2[N+](=O)[O-])cc1	-1.0	1.9	-2.3	-0.2
Cc1oc2c(Cl)c(Cl)c(O)c(CN(C)C)c2c1C(=O)c1ccc(Cl)cc1	7.2	-0.3	-1.2	69.5*
c1ccc(CSc2nnc(-c3ccncc3)o2)cc1	0.7	6.7	0.0	66.8*
COc1cccc(N=C2NC(=O)/C(=C/c3cc([N+](=O)[O-])ccc3O)S2)c1	-0.3	2.5	-1.6	4.2
CCN1CCN(c2c(C=O)c(Cl)nc3ccc(OC)cc23)CC1	-54.9*	1.3	3.0	82.1*
CC(C)CC(=O)Nc1ncc([N+](=O)[O-])s1	-0.8	4.8	1.5	79.5*
COc1cccc2cc(C(=O)CS(=O)(=O)c3ccc(C)cc3)c(=O)oc12	-54.1*	-2.0	-1.1	-2.7
O=C(NCCc1ccccc1Cl)c1cc(COc2ccc(F)cc2F)on1	1.6	-0.6	-0.5	0.4
COc1cc(NC(=O)c2cccc3c2C(=O)N(C2CCCCC2)C3)cc(OC)c1OC	2.6	0.6	0.9	0.2
COC(=O)c1sccc1NC(=O)Nc1cccc(C)c1C	1.0	0.2	-1.0	·
CCNC(=S)Nc1ccc2cn[nH]c2c1	-30.7	4.4	30.7*	20.4
CCC1(CC)NC(=O)N(CC(=O)OCC(=O)c2ccccc2OC)C1=O	1.3	1.2	1.2	-1.3
Cc1nn(-c2nccs2)c2c1C(=O)CC(C)(C)C2Br (centres undefined)	·	55.9*	·	·
Oc1ccccc1N=Nc1ccccc1O	2.0	1.0	·	·
SMILES	GSK3B inh	CDK5 inh	STK33 kinase inh	GSK3 alpha inh
Cc1ccc(NC(=S)Nc2ccc3cn[nH]c3c2)c(C)c1	-1.8	1.8	32.5*	29.5
CCN(CC)c1ccc(C=C2C(=O)OC3(CCCCC3)OC2=O)cc1	-1.0	0.9	-3.0	-2.0
CC(C)(C)Sc1ccc(/C=N/O)cc1[N+](=O)[O-]	-36.2	15.1	2.1	55.1*
CCOC(=O)c1nnn(-c2nonc2N)c1-c1ccc(OC)cc1	-40.3	0.7	-0.7	57.7*
CNC(=O)NC(=O)CSc1nc(-c2cccs2)c(C#N)c(=O)[nH]1	-75.2*	1.0	·	·
Cc1sc2ncnc(N/N=C/c3cccc(O)c3)c2c1C	-1.7	·	28.3*	5.5
O=C(CS(=O)(=O)Cc1ccccc1)NCCc1ccc(F)cc1	2.5	0.5	-2.1	-1.2
O=C(O)CCn1cc(/C=N/O)c(-c2cccc([N+](=O)[O-])c2)n1	-65.8*	-0.3	8.2	77.7*
COc1cc(OC)c(OC)cc1/C=N/NC(=O)CSc1ccccc1F	-1.7	0.1	0.8	0.3
COc1c(Cl)cc(C(=O)NCc2ccco2)cc1Cl	·	2.7	1.2	-2.2
O=C(CCN1C(=O)/C(=C/c2ccccc2Cl)SC1=S)NC1C=CS(=O)(=O)C1 (centres undefined)	5.5	0.1	1.4	0.3
COc1cc(/C=N/Nc2ccc(C(F)(F)F)cn2)cc(OC)c1O	-24.8	2.0	·	·
c1ccc(C2=Nn3c(nnc3-c3cccs3)SC2)cc1	1.3	0.0	-2.1	-3.5
O=C(Nc1cc(Cl)ccc1N1CCOCC1)c1cccnc1Cl	-3.7	-0.1	-0.8	0.7
CCOC(=O)c1nnn(-c2nonc2N)c1-c1ccccc1Cl	-24.0	-0.3	2.4	54.9*
